Test results from ChEMBL document CHEMBL1275290, “4-Aminoquinoline derived antimalarials: synthesis, antiplasmodial activity and heme polymerization inhibition studies” (Eur J Med Chem, 2010).

Columns and labels:
[1] = Inhibition of beta-hematin polymerization by UV spectrophotometry based BHIA assay relative to untreated hemin control; format: functional
Outline: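 IC50 expressed as millimolar equivalents of compound relative to hemin needed to block beta-hematin formation by 50%. Triplicate readings converted to percent inhibition versus drug-free hemozoin control; IC50 from sigmoidal dose-response non-linear regression. Means ± SD from at least three experiments in duplicate.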

Plasmodium falciparum [2] = assay: Antimalarial activity against chloroquine-sensitive Plasmodium falciparum D6 after 72 hrs by SYBR Green I fluorescence based method; format: functional, organism-based; details: D6, 72 h
Outline: (§1)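 Asynchronous continuous P. falciparum cultures diluted with uninfected erythrocytes in RPMI-1640 + 0.5% Albumax II to 0.2% parasitemia, 2% hematocrit. Compounds from 10 mM DMSO stock diluted in medium (0.1 nM–100 range). 72 h incubation under standard culture conditions; SYBR Green I fluorescence read (ex 497/em 520 nm). Triplicate experiments; IC50 from variable-slope sigmoidal dose–response fits.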

Plasmodium falciparum [3] = assay: Antimalarial activity against chloroquine-resistant Plasmodium falciparum Dd2 after 72 hrs by SYBR Green I fluorescence based method; format: functional, organism-based; details: Dd2, 72 h; outline: as §1
Plasmodium falciparum [4] = assay: Resistance index, ratio of IC50 for chloroquine-resistant Plasmodium falciparum Dd2 to IC50 for chloroquine-sensitive Plasmodium falciparum D6; format: functional
Outline: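 Ratio of Dd2 IC50 to D6 IC50, each from the 72 h SYBR Green I growth assay (0.2% parasitemia, 2% hematocrit, RPMI-1640 + 0.5% Albumax II), triplicate, IC50 from variable-slope sigmoidal fits.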

[5] = Binding affinity to hematin measured as association constant for 1:1 (hematin-compound) complex formation at pH 7.5
Outline: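 Spectrophotometric titration of hematin with compound in 40% aqueous DMSO, 20 mM HEPES, pH 7.5, 25 °C; hematin held in monomeric state. Association constant for 1:1 compound:hematin complex; means ± SD from at least three experiments in duplicate.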

In the case of `CCN(CC)CCCC(C)Nc1ccnc2cc(Cl)ccc12` (configuration not stated) [CHLOROQUINE], the IC50 [1] is reported as 0.17 mMequiv.
In the case of `S=C(NCCCNc1ccnc2cc(Cl)ccc12)N1CCCCC1`, the IC50 (Plasmodium falciparum [2]) is reported as 104 nM, the IC50 (Plasmodium falciparum [3]) is reported as 104 nM and the “Ratio IC50” value (Plasmodium falciparum [4]) is reported as 0.99. It also gave a log Ks [5] of 5.24 and an IC50 [1] of 0.29 mMequiv.
In the case of `CN1CCN(C(=S)NCCCNc2ccnc3cc(Cl)ccc23)CC1`, the IC50 (Plasmodium falciparum [2]) is reported as 59.1 nM, the IC50 (Plasmodium falciparum [3]) is reported as 68.4 nM and the “Ratio IC50” value (Plasmodium falciparum [4]) is reported as 1.16. It also gave a log Ks [5] of 4.98 and an IC50 [1] of 0.35 mMequiv.
With `CNC(=S)NCCCNc1ccnc2cc(Cl)ccc12` the IC50 (Plasmodium falciparum [2]) was 177 nM, the IC50 (Plasmodium falciparum [3]) was 213 nM and the “Ratio IC50” value (Plasmodium falciparum [4]) was 1.2. It also gave a log Ks [5] of 4.57 and an IC50 [1] of 0.66 mMequiv.
In the case of `S=C(NCCCNc1ccnc2cc(Cl)ccc12)NCCCNc1ccnc2cc(Cl)ccc12`, the IC50 (Plasmodium falciparum [2]) is reported as 128 nM, the IC50 (Plasmodium falciparum [3]) is reported as 280 nM and the “Ratio IC50” value (Plasmodium falciparum [4]) is reported as 2.18. For the same compound, the log Ks [5] was 5.38 and the IC50 [1] was 0.27 mMequiv.
Compound `CN(C)C(=S)NCCCNc1ccnc2cc(Cl)ccc12` has an IC50 (Plasmodium falciparum [2]) of 140 nM, a log Ks [5] of 4.87 and an IC50 [1] of 0.55 mMequiv.
With `S=C(NCCCNc1ccnc2cc(Cl)ccc12)N1CCNCC1` the IC50 (Plasmodium falciparum [2]) was 333 nM, the IC50 (Plasmodium falciparum [3]) was 778 nM and the “Ratio IC50” value (Plasmodium falciparum [4]) was 2.33. It also gave a log Ks [5] of 4.46 and an IC50 [1] of 0.69 mMequiv.
With `CCN(CC)C(=S)NCCCNc1ccnc2cc(Cl)ccc12` the IC50 (Plasmodium falciparum [2]) was 103 nM, the IC50 (Plasmodium falciparum [3]) was 125 nM and the “Ratio IC50” value (Plasmodium falciparum [4]) was 1.21. It also gave a log Ks [5] of 5.34 and an IC50 [1] of 0.15 mMequiv.
For `S=C(NCCCNc1ccnc2cc(Cl)ccc12)NC1CC1`, the IC50 (Plasmodium falciparum [2]) was 23.9 nM, the IC50 (Plasmodium falciparum [3]) was 14.1 nM and the “Ratio IC50” value (Plasmodium falciparum [4]) was 0.59. It also gave a log Ks [5] of 5.67 and an IC50 [1] of 0.11 mMequiv.
In the case of `CC(C)N(C(=S)NCCCNc1ccnc2cc(Cl)ccc12)C(C)C`, the IC50 (Plasmodium falciparum [2]) is reported as 161 nM, the IC50 (Plasmodium falciparum [3]) is reported as 202 nM and the “Ratio IC50” value (Plasmodium falciparum [4]) is reported as 1.25. It also gave a log Ks [5] of 4.95 and an IC50 [1] of 0.33 mMequiv.
In the case of `S=C(NCCCNc1ccnc2cc(Cl)ccc12)N1CCCC1`, the IC50 (Plasmodium falciparum [2]) is reported as 128 nM, the IC50 (Plasmodium falciparum [3]) is reported as 142 nM and the “Ratio IC50” value (Plasmodium falciparum [4]) is reported as 1.11. For the same compound, the log Ks [5] was 4.98 and the IC50 [1] was 0.35 mMequiv.
For `S=C(NCCCNc1ccnc2cc(Cl)ccc12)N1CCOCC1`, the IC50 (Plasmodium falciparum [2]) was 180 nM, the IC50 (Plasmodium falciparum [3]) was 556 nM and the “Ratio IC50” value (Plasmodium falciparum [4]) was 3.08. The log Ks [5] was 4.94 and the IC50 [1] was 0.34 mMequiv.
In the case of `S=C(NCCCNc1ccnc2cc(Cl)ccc12)N1CCN(c2ccccc2)CC1`, the IC50 (Plasmodium falciparum [2]) is reported as 28.7 nM, the IC50 (Plasmodium falciparum [3]) is reported as 50.5 nM and the “Ratio IC50” value (Plasmodium falciparum [4]) is reported as 1.76. For the same compound, the log Ks [5] was 5.37 and the IC50 [1] was 0.17 mMequiv.
Compound `S=C(NCCCNc1ccnc2cc(Cl)ccc12)Nc1ccc(Cl)cc1` has an IC50 (Plasmodium falciparum [2]) of 234 nM, a log Ks [5] of 4.23 and an IC50 [1] of 0.48 mMequiv.
